According to ChEMBL document CHEMBL1149056, “Bioactive annonaceous acetogenins from the bark of Xylopia aromatica” (J Nat Prod, 1994):
≈ marks a conversion by molar mass, not a printed value.

Experiments:
A549 = experiment: Cytotoxicity against human A549 cells after 7 days; format: functional; conditions: for EC50: Homo sapiens, A549, 168 h, read-out: ED50 (the source's name)
Procedure, shortened: (§1)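 Human solid tumor cell lines A-549 (lung carcinoma), MCF-7 (breast carcinoma) and HT-29 (colon adenocarcinoma) tested in seven-day cytotoxicity assays run at a cancer center cell culture laboratory, with adriamycin as positive control.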

HT-29 = experiment: Cytotoxicity against human HT-29 cells after 7 days; format: functional; conditions: for EC50: Homo sapiens, HT-29, 168 h, read-out: ED50 (the source's name); procedure, shortened: as §1
MCF7 = experiment: Cytotoxicity against human MCF7 cells after 7 days; format: functional; conditions: for EC50: Homo sapiens, MCF7, 168 h, read-out: ED50 (the source's name); procedure, shortened: as §1
[1] = Toxicity against brine shrimp larvae; format: organism-based; conditions: artemia, in vivo

Row | SMILES | EC50 (A549) [µg/mL] | EC50 (HT-29) [µg/mL] | EC50 (MCF7) [µg/mL] | ED50 (A549) | ED50 (HT-29) | LC50 [1] [µg/mL] | ED50 (MCF7)
1 | COc1cccc2c1C(=O)c1c(O)c3c(c(O)c1C2=O)C[C@@](O)(C(=O)CO)C[C@@H]3O[C@H]1C[C@H](N)[C@H](O)[C@H](C)O1 [DOXORUBICIN] | 0.0011 (≈ 0.00202 µM) | 0.00279 (≈ 0.00513 µM) | 0.0228 (≈ 0.0419 µM) |  |  |  | 
2 | CCCCCCCCCCCC[C@@H](O)[C@H]1CC[C@H]([C@H](O)CCCC[C@H](O)CCCCC[C@@H](O)CC2=CC(C)OC2=O)O1 (some centres undefined) [ANNONACIN] |  |  | 0.0024 (≈ 0.00402 µM) | <1 ×10⁻⁷ ug/ml | <1 ×10⁻⁷ ug/ml | 0.23 (≈ 0.385 µM) | 
3 | CCCCCCCCCCCCCCC(O)C(O)CC[C@H](O)[C@H]1CC[C@H](CCCCC[C@@H](O)CC2=C[C@H](C)OC2=O)O1 (some centres undefined) [GIGANTETRONENIN] | 0.0047 (≈ 0.00787 µM) | 0.0537 (≈ 0.09 µM) | 0.603 (≈ 1.01 µM) |  |  |  | 
4 | CCCCCCCCCCCCCC[C@@H](O)[C@H](O)CC[C@H](O)[C@@H]1CC[C@@H](CCCCC[C@@H](O)CC2=C[C@H](C)OC2=O)O1 [GIGANTETROCIN A] | 0.25 (≈ 0.419 µM) |  | 0.63 (≈ 1.06 µM) |  | 4.1 ×10⁻⁵ ug/ml | 1.4 (≈ 2.35 µM) | 
5 | CCCCCCCCCCCC[C@H](O)[C@@H]1CC[C@@H]([C@@H](O)CCCCCCC(O)CCCCC[C@@H](O)CC2=C[C@H](C)OC2=O)O1 (some centres undefined) [ANNOMONTACIN] | 0.00772 (≈ 0.0124 µM) | 0.00258 (≈ 0.00413 µM) | 0.165 (≈ 0.264 µM) |  |  |  | 
6 | CCCCCCCCCCCC[C@@H](O)[C@H]1CC[C@H]([C@H](O)CCCCCCC(O)CCC[C@@H](O)CC2=C[C@H](C)OC2=O)O1 (some centres undefined) [XYLOPIANIN] | 0.0426 (≈ 0.0714 µM) | 6.63 (≈ 11.1 µM) | 18.5 (≈ 30.9 µM) |  |  | 0.33 (≈ 0.553 µM) | 
7 | CCCCCCCCCCCCCC[C@@H](O)[C@H]1CC[C@H]([C@H](O)CCCCCCC(O)CCC[C@@H](O)CC2=C[C@H](C)OC2=O)O1 (some centres undefined) [XYLOPIACIN] |  | 0.111 (≈ 0.178 µM) |  | 1.36 ×10⁻⁶ ug/ml |  | 0.49 (≈ 0.784 µM) | 1.39 ×10⁻⁷ ug/ml
8 | CCCCCCCCCCCCCC[C@@H](O)[C@H]1CC[C@H]([C@H](O)CCCCC(O)CCCCC[C@@H](O)CC2=C[C@H](C)OC2=O)O1 (some centres undefined) [XYLOMATICIN] |  | 0.304 (≈ 0.486 µM) |  | 1.54 ×10⁻⁴ ug/ml |  | 0.11 (≈ 0.176 µM) | 1.47 ×10⁻⁶ ug/ml
